Results taken from ChEMBL document CHEMBL4219177, “Synthesis and evaluation of the antibacterial activities of aryl substituted dihydrotriazine derivatives” (Bioorg Med Chem Lett, 2018).
In brackets after ≈: the same amount, converted by molar mass.

What was measured:
Escherichia coli = test: Antibacterial activity against Escherichia coli 1924 after 24 hrs by two-fold serial dilution method; format: functional; conditions: Escherichia coli, 1924, 24 h
Procedure, shortened: (§1)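 Bacteria grown to mid-log phase in Mueller-Hinton broth, diluted 1000-fold, and inoculated at 10^5 CFU/mL. Compounds were dissolved in DMSO (final ≤0.05%) and two-fold serially diluted. MIC was the lowest concentration giving complete growth inhibition after 24 h at 37 °C, with growth read as absorbance at 650 nm. Each experiment was run three times.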

Staphylococcus aureus [1] = test: Antibacterial activity against methicillin-resistant Staphylococcus aureus isolate CCARM 3167 after 24 hrs by two-fold serial dilution method; format: functional; conditions: isolate CCARM 3167, 24 h
Candida albicans = test: Antifungal activity against Candida albicans 7535 after 24 hrs by two-fold serial dilution method; format: functional; conditions: Candida albicans, 7535, 24 h
Streptococcus mutans = test: Antibacterial activity against Streptococcus mutans 3289 after 24 hrs by two-fold serial dilution method; format: functional; conditions: Streptococcus mutans, 3289, 24 h
Staphylococcus aureus [2] = test: Antibacterial activity against quinolone-resistant Staphylococcus aureus isolate CCARM 3505 after 24 hrs by two-fold serial dilution method; format: functional; conditions: isolate CCARM 3505, 24 h
Procedure, shortened: (§2)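 Broth microdilution MIC. Bacteria were grown to mid-log phase in Mueller-Hinton broth, diluted 1000-fold, and inoculated at 10^5 CFU/mL. Compounds in DMSO (final ≤0.05%) were tested as two-fold serial dilutions from 64 to 0.25. Plates were incubated 24 h at 37 °C and growth read as absorbance at 650 nm. MIC = concentration completely inhibiting growth. Experiments were run three times.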

Pseudomonas aeruginosa = test: Antibacterial activity against Pseudomonas aeruginosa 2742 after 24 hrs by two-fold serial dilution method; format: functional; conditions: Pseudomonas aeruginosa, 2742, 24 h; procedure, shortened: as §1
Salmonella typhimurium = test: Antibacterial activity against Salmonella typhimurium 2421 after 24 hrs by two-fold serial dilution method; format: functional, Salmonella enterica subsp. enterica serovar Typhimurium; conditions: Salmonella enterica, 2421, 24 h; procedure, shortened: as §1
Staphylococcus aureus [3] = test: Antibacterial activity against Staphylococcus aureus 4220 after 24 hrs by two-fold serial dilution method; format: functional; conditions: RN4220, 24 h; procedure, shortened: as §2
L02 = test: Cytotoxicity against human L02 cells assessed as growth inhibition after 24 hrs by MTT assay; format: cell-based; conditions: L02, 24 h

Row | SMILES | MIC (Escherichia coli) | MIC (Staphylococcus aureus [1]) | MIC (Candida albicans) | MIC (Streptococcus mutans) | MIC (Staphylococcus aureus [2]) | MIC (Pseudomonas aeruginosa) | MIC (Salmonella typhimurium) | MIC (Staphylococcus aureus [3]) | IC50 (L02)
1 | Cc1ccc(COc2ccc3cc(C4N=C(N)NC(N(C)C)=N4)ccc3c2)cc1 (stereo not drawn) | 2 µg/mL (≈ 5.16 µM) | 2 µg/mL | 4 µg/mL (≈ 10.3 µM) | 2 µg/mL (≈ 5.16 µM) | 2 µg/mL (≈ 5.16 µM) | 64 µg/mL (≈ 165 µM) | 64 µg/mL (≈ 165 µM) | 2 µg/mL | –
2 | COc1c(N2CCNC(C)C2)c(F)cc2c(=O)c(C(=O)O)cn(C3CC3)c12 (stereo not drawn) [GATIFLOXACIN] | 2 µg/mL (≈ 5.33 µM) | 2 µg/mL | 0.5 µg/mL (≈ 1.33 µM) | 0.25 µg/mL (≈ 0.666 µM) | 8 µg/mL (≈ 21.3 µM) | 1 µg/mL (≈ 2.66 µM) | – | 0.25 µg/mL | –
3 | CN(C)C1=NC(c2ccc3cc(OCc4ccc(Br)cc4)ccc3c2)N=C(N)N1 (stereo not drawn) | 1 µg/mL (≈ 2.21 µM) | 1 µg/mL | 1 µg/mL (≈ 2.21 µM) | 1 µg/mL (≈ 2.21 µM) | 1 µg/mL (≈ 2.21 µM) | 64 µg/mL (≈ 141 µM) | 64 µg/mL (≈ 141 µM) | 1 µg/mL | –
4 | CN(C)C1=NC(c2ccc(/C=C/C(=O)c3ccc(Br)cc3)cc2)N=C(N)N1 (stereo not drawn) | 16 µg/mL (≈ 37.5 µM) | 8 µg/mL | 16 µg/mL (≈ 37.5 µM) | 16 µg/mL (≈ 37.5 µM) | 8 µg/mL (≈ 18.8 µM) | > 64 µg/mL | > 64 µg/mL | 16 µg/mL | –
5 | COc1cccc(C(=O)/C=C/c2ccc(C3N=C(N)NC(N(C)C)=N3)cc2)c1 (stereo not drawn) | 16 µg/mL (≈ 42.4 µM) | 16 µg/mL | 16 µg/mL (≈ 42.4 µM) | 16 µg/mL (≈ 42.4 µM) | 16 µg/mL (≈ 42.4 µM) | > 64 µg/mL | > 64 µg/mL | 32 µg/mL | –
6 | CN(C)C1=NC(c2ccc(/C=C/C(=O)c3ccccc3)cc2)N=C(N)N1 (stereo not drawn) | 64 µg/mL (≈ 184 µM) | 32 µg/mL | 32 µg/mL (≈ 92.1 µM) | 32 µg/mL (≈ 92.1 µM) | 32 µg/mL (≈ 92.1 µM) | > 64 µg/mL | > 64 µg/mL | 32 µg/mL | –
7 | CN(C)C1=NC(c2ccc3cc(OCc4cccc(Cl)c4)ccc3c2)N=C(N)N1 (stereo not drawn) | 1 µg/mL (≈ 2.45 µM) | 1 µg/mL | 1 µg/mL (≈ 2.45 µM) | 2 µg/mL (≈ 4.9 µM) | 1 µg/mL (≈ 2.45 µM) | 64 µg/mL (≈ 157 µM) | 64 µg/mL (≈ 157 µM) | 2 µg/mL | –
8 | OC(Cn1cncn1)(Cn1cncn1)c1ccc(F)cc1F [FLUCONAZOLE] | – | – | – | 1 µg/mL (≈ 3.27 µM) | – | – | – | – | –
9 | CN(C)C1=NC(c2ccc(OCc3ccc(F)cc3)cc2)N=C(N)N1 (stereo not drawn) | 64 µg/mL (≈ 187 µM) | 32 µg/mL | 64 µg/mL (≈ 187 µM) | 64 µg/mL (≈ 187 µM) | 64 µg/mL (≈ 187 µM) | > 64 µg/mL | > 64 µg/mL | 64 µg/mL | –
10 | CN(C)C1=NC(c2ccc(OCC(=O)c3ccccc3)cc2)N=C(N)N1 (stereo not drawn) | > 64 µg/mL | > 64 µg/mL | > 64 µg/mL | > 64 µg/mL | > 64 µg/mL | > 64 µg/mL | > 64 µg/mL | > 64 µg/mL | –
11 | CN(C)C1=NC(c2ccc3cc(OCc4ccccc4F)ccc3c2)N=C(N)N1 (stereo not drawn) | 4 µg/mL (≈ 10.2 µM) | 2 µg/mL | 4 µg/mL (≈ 10.2 µM) | 4 µg/mL (≈ 10.2 µM) | 4 µg/mL (≈ 10.2 µM) | 64 µg/mL (≈ 163 µM) | 64 µg/mL (≈ 163 µM) | 2 µg/mL | –
12 | CN(C)C1=NC(c2ccc3cc(OCc4ccccc4Cl)ccc3c2)N=C(N)N1 (stereo not drawn) | 1 µg/mL (≈ 2.45 µM) | 1 µg/mL | 1 µg/mL (≈ 2.45 µM) | 2 µg/mL (≈ 4.9 µM) | 1 µg/mL (≈ 2.45 µM) | 64 µg/mL (≈ 157 µM) | 64 µg/mL (≈ 157 µM) | 2 µg/mL | –
13 | CN(C)C1=NC(c2ccc(/C=C/C(=O)c3ccccc3Br)cc2)N=C(N)N1 (stereo not drawn) | 64 µg/mL (≈ 150 µM) | 32 µg/mL | 32 µg/mL (≈ 75.1 µM) | 16 µg/mL (≈ 37.5 µM) | 32 µg/mL (≈ 75.1 µM) | > 64 µg/mL | > 64 µg/mL | 64 µg/mL | –
14 | CN(C)C1=NC(c2ccc3cc(OCC(=O)c4ccccc4)ccc3c2)N=C(N)N1 (stereo not drawn) | 64 µg/mL (≈ 159 µM) | 32 µg/mL | 32 µg/mL (≈ 79.7 µM) | 64 µg/mL (≈ 159 µM) | 32 µg/mL (≈ 79.7 µM) | > 64 µg/mL | > 64 µg/mL | 32 µg/mL | –
15 | Cc1ccc(COc2ccc(C3N=C(N)NC(N(C)C)=N3)cc2)cc1 (stereo not drawn) | 16 µg/mL (≈ 47.4 µM) | 32 µg/mL | 16 µg/mL (≈ 47.4 µM) | 16 µg/mL (≈ 47.4 µM) | 32 µg/mL (≈ 94.8 µM) | > 64 µg/mL | > 64 µg/mL | 32 µg/mL | –
16 | Cc1ccc(C(=O)/C=C/c2ccc(C3N=C(N)NC(N(C)C)=N3)cc2)cc1 (stereo not drawn) | 32 µg/mL (≈ 88.5 µM) | 16 µg/mL | 16 µg/mL (≈ 44.3 µM) | 16 µg/mL (≈ 44.3 µM) | 16 µg/mL (≈ 44.3 µM) | > 64 µg/mL | > 64 µg/mL | 32 µg/mL | –
17 | Cc1ccc(C(=O)/C=C/c2ccc(C3N=C(N)NC(N(C)C)=N3)cc2)c(C)c1 (stereo not drawn) | 32 µg/mL (≈ 85.2 µM) | 32 µg/mL | 32 µg/mL (≈ 85.2 µM) | 32 µg/mL (≈ 85.2 µM) | 32 µg/mL (≈ 85.2 µM) | > 64 µg/mL | > 64 µg/mL | 32 µg/mL | –
18 | CN(C)C1=NC(c2ccc3cc(OCC(=O)c4ccc(Br)cc4)ccc3c2)N=C(N)N1 (stereo not drawn) | 8 µg/mL (≈ 16.7 µM) | 8.35 µM | 16 µg/mL (≈ 33.3 µM) | 8 µg/mL (≈ 16.7 µM) | 4 µg/mL (≈ 8.33 µM) | 64 µg/mL (≈ 133 µM) | 64 µg/mL (≈ 133 µM) | 16.7 µM | 58.7 µM
19 | CN(C)C1=NC(c2ccc3cc(OCc4ccc(Cl)cc4)ccc3c2)N=C(N)N1 (stereo not drawn) | 1 µg/mL (≈ 2.45 µM) | 1 µg/mL | 1 µg/mL (≈ 2.45 µM) | 1 µg/mL (≈ 2.45 µM) | 1 µg/mL (≈ 2.45 µM) | 64 µg/mL (≈ 157 µM) | 64 µg/mL (≈ 157 µM) | 1 µg/mL | –
20 | COc1ccccc1C(=O)/C=C/c1ccc(C2N=C(N)NC(N(C)C)=N2)cc1 (stereo not drawn) | 64 µg/mL (≈ 170 µM) | 64 µg/mL | 32 µg/mL (≈ 84.8 µM) | 64 µg/mL (≈ 170 µM) | 64 µg/mL (≈ 170 µM) | > 64 µg/mL | > 64 µg/mL | 64 µg/mL | –
21 | CN(C)C1=NC(c2ccc(OCc3ccccc3)cc2)N=C(N)N1 (stereo not drawn) | 32 µg/mL (≈ 98.9 µM) | 32 µg/mL | 32 µg/mL (≈ 98.9 µM) | 32 µg/mL (≈ 98.9 µM) | 32 µg/mL (≈ 98.9 µM) | > 64 µg/mL | > 64 µg/mL | 64 µg/mL | –
22 | CN(C)C1=NC(c2ccc(OCC(=O)c3ccc(Br)cc3)cc2)N=C(N)N1 (stereo not drawn) | 64 µg/mL (≈ 149 µM) | 32 µg/mL | 32 µg/mL (≈ 74.4 µM) | 32 µg/mL (≈ 74.4 µM) | 64 µg/mL (≈ 149 µM) | > 64 µg/mL | > 64 µg/mL | 32 µg/mL | –
23 | COc1c(N2C[C@@H]3CCCN[C@@H]3C2)c(F)cc2c(=O)c(C(=O)O)cn(C3CC3)c12 [MOXIFLOXACIN] | – | – | – | – | 1 µg/mL (≈ 2.49 µM) | 0.5 µg/mL (≈ 1.25 µM) | – | 4 µg/mL | –
24 | CN(C)C1=NC(c2ccc(/C=C/C(=O)c3ccc(F)cc3)cc2)N=C(N)N1 (stereo not drawn) | 32 µg/mL (≈ 87.6 µM) | 32 µg/mL | 32 µg/mL (≈ 87.6 µM) | 16 µg/mL (≈ 43.8 µM) | 32 µg/mL (≈ 87.6 µM) | > 64 µg/mL | > 64 µg/mL | 32 µg/mL | –
25 | CN(C)C1=NC(c2ccc3cc(OCc4ccccc4)ccc3c2)N=C(N)N1 (stereo not drawn) | 8 µg/mL (≈ 21.4 µM) | 8 µg/mL | 8 µg/mL (≈ 21.4 µM) | 8 µg/mL (≈ 21.4 µM) | 8 µg/mL (≈ 21.4 µM) | > 64 µg/mL | > 64 µg/mL | 16 µg/mL | –
